For seven compounds, Activity results are on record in ChEMBL document CHEMBL1145286, “Dual angiotensin II and endothelin A receptor antagonists: synthesis of 2'-substituted N-3-isoxazolyl biphenylsulfonamides with improved potency and pharmacokinetics” (2005).

What all share (format): functional
Assay [1] addresses T1, Endothelin-1 receptor (Rattus norvegicus) (UniProt P26684).
T1 sequence (whole entry): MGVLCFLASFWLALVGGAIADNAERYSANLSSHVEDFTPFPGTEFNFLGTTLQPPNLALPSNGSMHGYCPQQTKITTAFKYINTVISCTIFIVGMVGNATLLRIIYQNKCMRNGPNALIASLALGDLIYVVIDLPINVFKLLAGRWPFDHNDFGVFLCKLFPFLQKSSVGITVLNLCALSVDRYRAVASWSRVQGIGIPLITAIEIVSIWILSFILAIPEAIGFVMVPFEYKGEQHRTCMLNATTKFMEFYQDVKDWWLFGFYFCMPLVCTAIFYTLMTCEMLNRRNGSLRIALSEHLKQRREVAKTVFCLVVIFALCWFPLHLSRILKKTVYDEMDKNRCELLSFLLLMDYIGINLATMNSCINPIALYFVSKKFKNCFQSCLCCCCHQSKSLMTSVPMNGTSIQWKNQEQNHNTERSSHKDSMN
Put plainly: Endothelin pressor effect in rats after oral dose of 30 uM/kg. The method, boiled down:
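Conscious normotensive rats; big endothelin-1 (1.0 nmol/kg iv) challenge after vehicle gave the control pressor response. Drug at 30 μmol/kg given po (or iv), then bET-1 re-challenge at various times after dosing. 6–8 rats per group.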

Assay [2] has as its target Angiotensin II receptor (AT-1) type-1 (Rattus norvegicus) (UniProt P29089+P25095). The experiment in a line: Angiotensin II pressor effect in rats after oral dose of 30 uM/kg. An outline of the steps:
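Conscious rats given vehicle by gavage, then an iv bolus Ang II challenge as control pressor response; drug at 30 μmol/kg by oral gavage, Ang II re-challenge at intervals up to 240 min. 6–8 rats per dose. […]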

Another assay has as its system Caco-2. The experiment in a line: Permeability in Caco-2 cell monolayer. For orientation: Passage across Caco-2 layers is used to estimate intestinal permeability.

Activity calls are given as the source filed them. The calls are words filed in the database; no cut-off is given here.

With `CCCCC1=NC2(CCCC2)C(=O)N1Cc1ccc(-c2ccccc2S(=O)(=O)Nc2onc(C)c2C)c(CN2CCC(C)(C)C2=O)c1` [BMS-248360], the figures for the Activity (in assay [1]; in assay [2]; with Caco-2) were 7900 AUC units, 5800 AUC units and 30 nm/s, respectively.

In the case of `CCCCC1=NC2(CCCC2)C(=O)N1Cc1ccc(-c2ccccc2S(=O)(=O)Nc2noc(C)c2C)c(CCC)c1`, the Activity was found to be 13000 AUC units in assay [1] and 16300 AUC units in assay [2].

As to `CCCCC1=NC2(CCCC2)C(=O)N1Cc1ccc(-c2ccccc2S(=O)(=O)Nc2onc(C)c2C)c(CCC)c1`, the figures for the Activity (in assay [1]; in assay [2]; with Caco-2) were 8600 AUC units, 15900 AUC units and 240 nm/s, respectively.

For the compound `CCCCC1=NC2(CCCC2)C(=O)N1Cc1ccc(-c2ccccc2-c2nnn[nH]2)cc1` [IRBESARTAN], the result in assay [1] was inactive. Moreover, the Activity was 13500 AUC units in assay [2] and 100 nm/s in the assay on Caco-2.

With `CCCCC1=NC2(CCCC2)C(=O)N1Cc1ccc(-c2ccccc2S(=O)(=O)Nc2noc(C)c2C)c(COCC)c1`, the values for the Activity in assay [1] and in assay [2] were 15800 AUC units and 18600 AUC units, respectively.

On to `CCCCC1=NC2(CCCC2)C(=O)N1Cc1ccc(-c2ccccc2S(=O)(=O)Nc2onc(C)c2C)c(COCC)c1`, for which the Activity in assay [1] was 3900 AUC units; in assay [2], 13900 AUC units; in the assay on Caco-2, 170 nm/s.

Take `Cc1noc(NS(=O)(=O)c2ccccc2-c2ccc(-c3ncco3)cc2)c1C`: in assay [1], the Activity was 9700 AUC units. In assay [2], the outcome was inactive.
